Experimental findings from ChEMBL document CHEMBL4145582, “Cytotoxic and Antibacterial Eremophilane Sesquiterpenes from the Marine-Derived Fungus Cochliobolus lunatus SCSIO41401” (J Nat Prod, 2018) are described below.

The subject of assay [1] is OS-RC-2. The assay can be described thus: Cytotoxicity against human OS-RC2 cells after 72 hrs by CCK8 assay. Type of assay: functional, cell-based. Conditions: OS-RC-2, 72 h. In a few lines: (§1)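 Renal cancer lines ACHN, 786-O and OS-RC-2; cell viability read by CCK-8 assay, with sorafenib as positive control.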
A general note: Tetrazolium dyes change colour on reduction, which living cells bring about.

Assay [2] deals with ACHN. In words: Induction of apoptosis in human ACHN cells assessed as necrotic cells at 2 uM after 72 hrs by Annexin V-FITC/propidium iodide staining based flow cytometric method (reference value: 0%). Type of assay: functional. In a few lines: (§2)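 ACHN cells are treated at 1, 2 and 4 μM for 24, 48 and 72 h. Cells are then double-stained with annexin V-FITC and propidium iodide and analysed by flow cytometry. Early apoptotic, late apoptotic, necrotic and viable fractions are quantified.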
Background: In flow cytometry, cells or beads pass a laser one at a time.

The test system of assay [3] is ACHN. The assay can be described thus: Induction of apoptosis in human ACHN cells assessed as late apoptotic cells at 4 uM after 72 hrs by Annexin V-FITC/propidium iodide staining based flow cytometric method (reference value: 0%). Format: functional. An outline of the steps: as §2
Assay [4] deals with ACHN. The assay can be described thus: Induction of apoptosis in human ACHN cells assessed as viable cells at 2 uM after 24 hrs by Annexin V-FITC/propidium iodide staining based flow cytometric method (reference value: 100%). Conditions: read-out: Activity. Type of assay: functional. An outline of the steps: as §2
Assay [5] relates to ACHN. In words: Induction of apoptosis in human ACHN cells assessed as early apoptotic cells at 1 uM after 48 hrs by Annexin V-FITC/propidium iodide staining based flow cytometric method (reference value: 0%). Format: functional. An outline of the steps:
as §2

The test system of assay [6] is ACHN. In words: Induction of apoptosis in human ACHN cells assessed as necrotic cells at 4 uM after 48 hrs by Annexin V-FITC/propidium iodide staining based flow cytometric method (reference value: 0%). Type of assay: functional. An outline of the steps:
as §2

In assay [7] the test system is 786-0. The assay can be described thus: Cytotoxicity against human 786-O cells after 72 hrs by CCK8 assay. Type of assay: functional, cell-based. As to conditions: 786-0, 72 h. An outline of the steps: as §1
Assay [8] relates to HepG2. In words: Cytotoxicity against human HepG2 cells after 6 days by MTT assay. Type of assay: functional, cell-based. As to conditions: HepG2, 144 h. An outline of the steps:
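HepG-2 and SGC7901 cells; growth inhibition read by MTT method, with 5-fluorouracil as positive control.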

For assay [9], the system named is ACHN. The assay can be described thus: Cytotoxicity against human ACHN cells after 72 hrs by CCK8 assay. Format: functional, cell-based. An outline of the steps: as §1
In assay [10] the test system is ACHN. In words: Induction of apoptosis in human ACHN cells assessed as viable cells at 4 uM after 72 hrs by Annexin V-FITC/propidium iodide staining based flow cytometric method (reference value: 100%). As to conditions: read-out: Activity. Type of assay: functional. In a few lines: as §2
Assay [11] deals with ACHN. The assay can be described thus: Induction of apoptosis in human ACHN cells assessed as necrotic cells at 2 uM after 24 hrs by Annexin V-FITC/propidium iodide staining based flow cytometric method (reference value: 0%). Format: functional. An outline of the steps:
as §2

The test system of assay [12] is ACHN. In words: Induction of apoptosis in human ACHN cells assessed as late apoptotic cells at 4 uM after 24 hrs by Annexin V-FITC/propidium iodide staining based flow cytometric method (reference value: 0%). Type of assay: functional. In a few lines:
as §2

Assay [13] deals with ACHN. In words: Induction of apoptosis in human ACHN cells assessed as early apoptotic cells at 2 uM after 48 hrs by Annexin V-FITC/propidium iodide staining based flow cytometric method (reference value: 0%). Type of assay: functional. In a few lines:
as §2

In the case of `C=C(/C=N/O)[C@]1(OC)C[C@@]2(C)C(=CC1=O)C=C[C@H](OC(=O)/C=C/C(C)=C/[C@@H](C)CC)[C@@H]2C`, the IC50 (as a rule, the concentration that inhibits the measured activity by half) in [1] was over 50 µM; in assay [7], 27 µM; in assay [8], 5.9 µM; in assay [9] it was 3.1 µM. Moreover, the Activity in assay [2] came out at 9%; in assay [3], 8.5%; in [5], 1.3%; in assay [6], 19.5%; in assay [11], 7.2%; in [12], 1.1%. Further, the Activity in assay [13] came to 2.3%. The viability at 2 µM in assay [4] was 91.4%. The viability at 4 µM in assay [10] worked out at 6.9%.
